Test results reported in ChEMBL document CHEMBL4680073, “Total Synthesis of Laspartomycin C and Characterization of Its Antibacterial Mechanism of Action” (J Med Chem, 2016).
In brackets after ≈: the same amount, converted by molar mass. Activity calls are given as the source filed them. No cut-off for these calls is given here. Bridge positions count the residues as written; N and C are the ends. Square brackets hold non-standard residues; d marks the D form. Peptide text beside a SMILES is read from it. * marks the point of attachment. Tetradecenoyl(2E,13-Me) = CC(C)CCCCCCCCC/C=C/C(=O)*; d(aThr) = C[C@@H](O)[C@@H](N)C(=O)O; dPip = O=C(O)[C@H]1CCCCN1; Dap = NC[C@H](N)C(=O)O

Experiments:
Staphylococcus simulans [1] = test: Antibacterial activity against Staphylococcus simulans 22 assessed as inhibition of bacterial growth incubated for 16 hrs in presence of lipid II by broth microdilution assay; format: functional, organism-based
Procedure, shortened: (§1)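 The antibiotic was pre-incubated with the cell wall precursor (e.g. UDP-GlcNAc, C55-PP, C55-P) before being given to the bacteria, with vancomycin as positive control.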

Staphylococcus simulans [2] = test: Antibacterial activity against Staphylococcus simulans 22 assessed as inhibition of bacterial growth incubated for 16 hrs in presence of 10 mM Ca2+ by broth microdilution assay; format: functional
Procedure, shortened: (§2)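 MICs were read in µg/mL against indicator strains S. aureus 29213 and S. simulans 22. The growth medium was supplemented with Ca2+ at 5.0 or 10 mM.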

Staphylococcus simulans [3] = test: Antibacterial activity against Staphylococcus simulans 22 assessed as inhibition of bacterial growth incubated for 16 hrs in presence of UDP-MurNAc-pp by broth microdilution assay; format: functional, organism-based; procedure, shortened: as §1
[4] = Binding affinity to calcium at 60 uM in pH 7.4 buffer by CD spectroscopy
Staphylococcus simulans [5] = test: Antibacterial activity against Staphylococcus simulans 22 assessed as inhibition of bacterial growth incubated for 16 hrs in presence of C55-P by broth microdilution assay; format: functional, organism-based; procedure, shortened: as §1
Staphylococcus simulans [6] = test: Antibacterial activity against Staphylococcus simulans 22 assessed as inhibition of bacterial growth incubated for 16 hrs in presence of C15-PP by broth microdilution assay; format: functional, organism-based; procedure, shortened: as §1
Staphylococcus simulans [7] = test: Antibacterial activity against Staphylococcus simulans 22 assessed as inhibition of bacterial growth incubated for 16 hrs in presence of UDP-GlcNAc by broth microdilution assay; format: functional, organism-based; procedure, shortened: as §1
Staphylococcus simulans [8] = test: Antibacterial activity against Staphylococcus simulans 22 assessed as inhibition of bacterial growth incubated for 16 hrs in presence of C55-PP by broth microdilution assay; format: functional, organism-based; procedure, shortened: as §1
Staphylococcus simulans [9] = test: Antibacterial activity against Staphylococcus simulans 22 assessed as inhibition of bacterial growth incubated for 16 hrs in presence of lipid I by broth microdilution assay; format: functional, organism-based; procedure, shortened: as §1
Staphylococcus simulans [10] = test: Antibacterial activity against Staphylococcus simulans 22 assessed as inhibition of bacterial growth incubated for 16 hrs in presence of C15-P by broth microdilution assay; format: functional, organism-based; procedure, shortened: as §1
Staphylococcus aureus [11] = test: Antibacterial activity against Staphylococcus aureus ATCC 29213 assessed as inhibition of bacterial growth incubated for 16 hrs in presence of 10 mM Ca2+ by broth microdilution assay; format: functional
Procedure, shortened: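 MIC, read in µg/mL, was determined in growth medium supplemented with Ca2+ at a final 10 mM. The same strain was also tested at 5 mM Ca2+ to check how calcium level affects the MIC.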

Staphylococcus simulans [12] = test: Antibacterial activity against Staphylococcus simulans 22 assessed as inhibition of bacterial growth incubated for 16 hrs in presence of 5 mM Ca2+ by broth microdilution assay; format: functional; procedure, shortened: as §2
Staphylococcus aureus [13] = test: Antibacterial activity against Staphylococcus aureus ATCC 29213 assessed as inhibition of bacterial growth incubated for 16 hrs by broth microdilution assay; format: functional; procedure, shortened: as §2
[14] = Binding affinity to undecaprenyl phosphate (C55-P) at 0.5 to 2 equiv in Ca2+-containing buffer incubated for 2 hrs by TLC-based binding assay; conditions: dose 0.5-2 equiv
[15] = Binding affinity to lipid II at 0.5 to 2 equiv in Ca2+-containing buffer incubated for 2 hrs by TLC-based binding assay; conditions: dose 0.5-2 equiv
[16] = Binding affinity to undecaprenyl phosphate (C55-P) assessed as reduction in lipid II synthesis at 0.5 to 2 equiv in presence of UDP-GlcNAc, UDPMurNAc-pentapeptide and Micrococcus flavus membrane vesicles and measured after 2 hrs by TLC analysis; conditions: dose 0.5-2 equiv
Procedure, shortened: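 C55-P was pre-treated with the antibiotic over a range of concentrations. UDP-GlcNAc, UDP-MurNAc-pentapeptide and M. flavus membrane vesicles containing MraY and MurG were then added, and lipid II formation was monitored.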

Staphylococcus aureus [17] = test: Induction of UDP-MurNAc-pentapeptide accumulation in Staphylococcus aureus ATCC 29213 at 10 times MIC incubated for 60 mins by HPLC analysis; format: functional
[18] = Binding affinity to undecaprenyl phosphate (C55-P) in large unilamellar vesicles comprising 1,2-dioleoyl-sn-glycero-3-phosphocholine containing 1.5 mol % C55-P by ITC analysis
Procedure, shortened: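 Isothermal titration calorimetry: DOPC vesicles containing 1.5 mol% C55-P were titrated into the antibiotic solution in HEPES buffer with CaCl2. Heat was plotted against molar ratio.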

Row | Compound | Activity (Staphylococcus simulans [1]) | MIC (Staphylococcus simulans [2]) | Activity (Staphylococcus simulans [3]) | Activity [4] | Activity (Staphylococcus simulans [5]) | Activity (Staphylococcus simulans [6]) | Activity (Staphylococcus simulans [7]) | Activity (Staphylococcus simulans [8]) | Activity (Staphylococcus simulans [9]) | Activity (Staphylococcus simulans [10]) | MIC (Staphylococcus aureus [11]) | MIC (Staphylococcus simulans [12]) | MIC (Staphylococcus aureus [13]) | Activity [14] | Activity [15] | Activity [16] | Activity (Staphylococcus aureus [17]) | Kd [18]
1 | CCCCCCCCCC(=O)N[C@@H](Cc1c[nH]c2ccccc12)C(=O)N[C@H](CC(N)=O)C(=O)N[C@@H](CC(=O)O)C(=O)N[C@H]1CNC(=O)[C@H]2CCCN2C(=O)[C@H]([C@@H](C)CC)NC(=O)[C@@H]([C@@H](C)O)NC(=O)CNC(=O)[C@H](CC(=O)O)NC(=O)[C@@H](C)NC(=O)[C@H](CC(=O)O)NC(=O)CNC(=O)[C@H]2CCCCN2C1=O | Active | inactive | Active | Active | Active | Active | Active | Active | Active | Active |  |  |  |  |  |  |  | 
2 | CCCCCCCCCC(=O)N[C@@H](Cc1c[nH]c2ccccc12)C(=O)N[C@H](CC(N)=O)C(=O)N[C@@H](CC(=O)O)C(=O)N[C@@H]1C(=O)NCC(=O)N[C@@H](CCCN)C(=O)N[C@@H](CC(=O)O)C(=O)N[C@H](C)C(=O)N[C@@H](CC(=O)O)C(=O)NCC(=O)N[C@H](CO)C(=O)N[C@@H]([C@@H](C)CC(=O)O)C(=O)N[C@@H](CC(=O)c2ccccc2N)C(=O)O[C@@H]1C |  | ≤ 0.031 µg/mL |  |  |  |  |  |  |  |  | 0.125 µg/mL | 0.031 µg/mL | 0.25 µg/mL (≈ 0.154 µM) |  |  |  |  | 
3 | CCCCCCCCCC(=O)N[C@@H](Cc1c[nH]c2ccccc12)C(=O)N[C@H](CC(N)=O)C(=O)N[C@@H](CC(=O)O)C(=O)N[C@H]1CNC(=O)[C@@H](CC(=O)c2ccccc2N)NC(=O)[C@H](CCC(=O)O)NC(=O)[C@@H](CO)NC(=O)CNC(=O)[C@H](CC(=O)O)NC(=O)[C@@H](C)NC(=O)[C@H](CC(=O)O)NC(=O)[C@H](CCCN)NC(=O)[C@H]2CCCCN2C1=O | Active |  | Active |  | Active | Active | Active | Active | Active | Active |  |  |  |  |  |  |  | 
4 | CCCCCCCCCC(=O)N[C@@H](Cc1c[nH]c2ccccc12)C(=O)N[C@H](CC(N)=O)C(=O)N[C@@H](CC(=O)O)C(=O)N[C@H]1CNC(=O)[C@H]2CCCN2C(=O)[C@H](CCC(=O)O)NC(=O)[C@@H](CO)NC(=O)CNC(=O)[C@H](CC(=O)O)NC(=O)[C@@H](C)NC(=O)[C@H](CC(=O)O)NC(=O)[C@H](CCCN)NC(=O)[C@H]2CCCCN2C1=O | Active | inactive | Active | Active | Active | Active | Active | Active | Active | Active |  |  |  |  |  |  |  | 
5 | CN[C@H](CC(C)C)C(=O)N[C@H]1C(=O)N[C@@H](CC(N)=O)C(=O)N[C@H]2C(=O)N[C@H]3C(=O)N[C@H](C(=O)N[C@H](C(=O)O)c4cc(O)cc(O)c4-c4cc3ccc4O)[C@H](O)c3ccc(c(Cl)c3)Oc3cc2cc(c3O[C@@H]2O[C@H](CO)[C@@H](O)[C@H](O)[C@H]2O[C@H]2C[C@](C)(N)[C@H](O)[C@H](C)O2)Oc2ccc(cc2Cl)[C@H]1O | inactive |  | inactive |  |  |  |  |  | inactive |  |  |  |  |  |  |  |  | 
6 | CCCCCCCCCC(=O)N[C@@H](Cc1c[nH]c2ccccc12)C(=O)N[C@H](CC(N)=O)C(=O)N[C@@H](CC(=O)O)C(=O)N[C@H]1CNC(=O)[C@@H](Cc2c[nH]c3ccccc23)NC(=O)[C@H](CCC(=O)O)NC(=O)[C@@H](CO)NC(=O)CNC(=O)[C@H](CC(=O)O)NC(=O)[C@@H](C)NC(=O)[C@H](CC(=O)O)NC(=O)[C@H](CCCN)NC(=O)[C@H]2CCCCN2C1=O | Active |  | Active |  | Active | Active | Active | Active | Active | Active |  |  |  |  |  |  |  | 
7 | CCCCCCCCCC(=O)N[C@@H](Cc1c[nH]c2ccccc12)C(=O)N[C@@H](CC(N)=O)C(=O)N[C@@H](CC(=O)O)C(=O)N[C@@H]1C(=O)NCC(=O)N[C@@H](CCCN)C(=O)N[C@H](CC(=O)O)C(=O)N[C@H](C)C(=O)N[C@@H](CC(=O)O)C(=O)NCC(=O)N[C@H](CO)C(=O)N[C@@H]([C@@H](C)CC(=O)O)C(=O)N[C@@H](CC(=O)c2ccccc2N)C(=O)O[C@@H]1C | Active |  | Active |  | Active | Active | Active | Active | Active | Active |  |  |  | inactive | inactive | inactive | inactive | 
8 | CCCCCCCCCC(=O)N[C@@H](Cc1c[nH]c2ccccc12)C(=O)N[C@H](CC(N)=O)C(=O)N[C@@H](CC(=O)O)C(=O)N[C@H]1CNC(=O)[C@@H](CC(=O)c2ccccc2N)NC(=O)[C@H](CCC(=O)O)NC(=O)[C@@H](CO)NC(=O)CNC(=O)[C@H](CC(=O)O)NC(=O)[C@@H](C)NC(=O)[C@H](CC(=O)O)NC(=O)[C@H](CCCN)NC(=O)CNC1=O | Active |  | Active |  | Active | Active | Active | Active | Active | Active |  |  |  |  |  |  |  | 
9 | CCCCCCCCCC(=O)N[C@@H](Cc1c[nH]c2ccccc12)C(=O)N[C@H](CC(N)=O)C(=O)N[C@@H](CC(=O)O)C(=O)N[C@H]1CNC(=O)[C@@H](Cc2c[nH]c3ccccc23)NC(=O)[C@H](CCC(=O)O)NC(=O)[C@@H](CO)NC(=O)CNC(=O)[C@H](CC(=O)O)NC(=O)[C@@H](C)NC(=O)[C@H](CC(=O)O)NC(=O)[C@H](CCCN)NC(=O)CNC1=O | Active |  | Active |  | Active | Active | Active | Active | Active | Active |  |  |  |  |  |  |  | 
10 | CCCCCCCCCC(=O)N[C@@H](Cc1c[nH]c2ccccc12)C(=O)N[C@H](CC(N)=O)C(=O)N[C@@H](CC(=O)O)C(=O)N[C@H]1CNC(=O)[C@H]2CCCN2C(=O)[C@H]([C@@H](C)CC)NC(=O)[C@@H]([C@@H](C)O)NC(=O)CNC(=O)[C@H](CC(=O)O)NC(=O)[C@@H](C)NC(=O)[C@H](CC(=O)O)NC(=O)CNC(=O)CNC1=O | Active |  | Active |  | Active | Active | Active | Active | Active | Active |  |  |  |  |  |  |  | 
11 | CC[C@H](C)[C@@H]1NC(=O)[C@@H]([C@@H](C)O)NC(=O)CNC(=O)[C@H](CC(=O)O)NC(=O)CNC(=O)[C@H](CC(=O)O)NC(=O)CNC(=O)[C@H]2CCCCN2C(=O)[C@@H](NC(=O)[C@H](CC(=O)O)NC(=O)/C=C/CCCCCCCCCC(C)C)CNC(=O)[C@@H]2CCCN2C1=O ({Tetradecenoyl(2E,13-Me)}-D[Dap][dPip]GDGDG[d(aThr)]IP; lactam 2-C) |  | ≤ 1 µg/mL |  |  | inactive | Active |  | inactive |  | inactive | 2 µg/mL | 4 µg/mL | 4 µg/mL (≈ 3.21 µM) | Active | inactive | Dose-dependent effect | Active | 7.3 nM
